# Measured values as given in paper PMC9276175 (Medicine, 2022).
# What was measured:
# HDAC1 = HDAC1 (Homo sapiens, UniProt Q13547); assay: Enzymatic HDAC fluorogenic assay, HDAC1; format: biochemical
# HDAC2 = HDAC2 (Homo sapiens, UniProt Q92769); assay: Enzymatic HDAC fluorogenic assay, HDAC2; format: biochemical
# HDAC3 = HDAC3 (Homo sapiens, UniProt O15379); assay: Enzymatic HDAC fluorogenic assay, HDAC3; format: biochemical
# HDAC4 = HDAC4 (Homo sapiens, UniProt P56524); assay: Enzymatic HDAC fluorogenic assay, HDAC4; format: biochemical
# HDAC6 = target: T1, HDAC6 (Homo sapiens, UniProt Q9UBN7); assay: Enzymatic HDAC fluorogenic assay, HDAC6; format: biochemical
# T1 sequence (Q9UBN7 1-1215): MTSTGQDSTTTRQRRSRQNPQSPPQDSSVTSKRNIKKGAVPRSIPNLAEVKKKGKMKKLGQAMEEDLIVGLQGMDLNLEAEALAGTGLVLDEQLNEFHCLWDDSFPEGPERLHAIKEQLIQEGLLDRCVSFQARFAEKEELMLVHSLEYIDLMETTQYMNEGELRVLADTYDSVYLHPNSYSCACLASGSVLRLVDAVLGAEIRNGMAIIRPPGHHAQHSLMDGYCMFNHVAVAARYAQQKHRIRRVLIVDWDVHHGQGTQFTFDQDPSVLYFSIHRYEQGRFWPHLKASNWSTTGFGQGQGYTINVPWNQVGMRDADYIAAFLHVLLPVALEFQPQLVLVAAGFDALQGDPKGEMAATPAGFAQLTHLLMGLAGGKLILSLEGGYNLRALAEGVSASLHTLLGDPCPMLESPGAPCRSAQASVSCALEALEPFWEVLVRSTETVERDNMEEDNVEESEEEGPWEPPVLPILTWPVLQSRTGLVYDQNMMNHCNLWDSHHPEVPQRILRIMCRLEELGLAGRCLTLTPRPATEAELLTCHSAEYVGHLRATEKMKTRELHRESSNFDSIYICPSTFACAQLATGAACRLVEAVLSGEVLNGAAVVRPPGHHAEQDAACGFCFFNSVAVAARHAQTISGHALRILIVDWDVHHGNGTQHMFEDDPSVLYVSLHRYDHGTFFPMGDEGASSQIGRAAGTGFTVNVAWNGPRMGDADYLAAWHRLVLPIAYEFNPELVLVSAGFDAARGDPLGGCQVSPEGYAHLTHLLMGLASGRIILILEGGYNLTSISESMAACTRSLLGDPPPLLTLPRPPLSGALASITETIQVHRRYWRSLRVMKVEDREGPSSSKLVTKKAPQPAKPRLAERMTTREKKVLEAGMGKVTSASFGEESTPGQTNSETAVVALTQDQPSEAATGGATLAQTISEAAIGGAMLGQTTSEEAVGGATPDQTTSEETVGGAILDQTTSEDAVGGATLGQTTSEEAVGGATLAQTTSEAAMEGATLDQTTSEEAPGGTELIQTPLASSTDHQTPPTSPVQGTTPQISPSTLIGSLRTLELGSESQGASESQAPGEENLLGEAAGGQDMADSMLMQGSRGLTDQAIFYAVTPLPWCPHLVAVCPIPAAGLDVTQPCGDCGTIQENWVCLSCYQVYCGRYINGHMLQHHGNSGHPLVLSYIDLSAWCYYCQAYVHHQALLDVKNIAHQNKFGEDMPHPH
# HDAC11 = target: T2, HDAC11 (Homo sapiens, UniProt Q96DB2); assay: Enzymatic HDAC fluorogenic assay, HDAC11; format: biochemical
# T2 sequence (Q96DB2 1-347): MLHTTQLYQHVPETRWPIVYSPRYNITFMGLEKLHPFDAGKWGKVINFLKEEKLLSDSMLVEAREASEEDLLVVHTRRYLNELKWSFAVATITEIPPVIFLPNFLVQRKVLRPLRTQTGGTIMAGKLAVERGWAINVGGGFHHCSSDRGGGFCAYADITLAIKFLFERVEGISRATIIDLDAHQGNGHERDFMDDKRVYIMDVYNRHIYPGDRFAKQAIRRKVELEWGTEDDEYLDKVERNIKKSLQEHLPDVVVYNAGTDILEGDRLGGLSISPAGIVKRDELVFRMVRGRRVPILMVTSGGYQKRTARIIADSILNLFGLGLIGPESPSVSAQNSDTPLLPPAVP
# MDA-MB-231 cells [1] = assay: Cell proliferation assay; format: cell-based, human; conditions: for impaired MDA-MB-231 cell growth: 3 days; for anti-proliferative activity (in words): 1, 2 and 3 days
# MDA-MB-231 cells [2] = assay: Western blot of acetylation status and HDAC expression; format: cell-based, human; conditions: 24 hours
# Summary of the method: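 MDA-MB-231 cells were treated 24 hours with test compound at 50–500 μM, with DMSO as negative control. Cells were lysed on ice in RIPA buffer (pH 7.6) with protease and phosphatase inhibitors. Protein (30 µg/lane) was run on SDS-PAGE and blotted to PVDF, then blocked in 5% skim milk/TBST. Antibodies against Ac-α-tubulin (Lys40), α-tubulin, Ac-histone H3 (Lys9), H3, HDAC1, HDAC6 and GAPDH were applied overnight, followed by HRP secondary and ECL detection.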
# MDA-MB-231 cells [3] = assay: Assessment of cell morphology; format: cell-based, human; conditions: 24 hours, dose-dependent, most significant at 300 to 500 μM
# Chain of HDAC4 (P56524 627-1084 limits assumed): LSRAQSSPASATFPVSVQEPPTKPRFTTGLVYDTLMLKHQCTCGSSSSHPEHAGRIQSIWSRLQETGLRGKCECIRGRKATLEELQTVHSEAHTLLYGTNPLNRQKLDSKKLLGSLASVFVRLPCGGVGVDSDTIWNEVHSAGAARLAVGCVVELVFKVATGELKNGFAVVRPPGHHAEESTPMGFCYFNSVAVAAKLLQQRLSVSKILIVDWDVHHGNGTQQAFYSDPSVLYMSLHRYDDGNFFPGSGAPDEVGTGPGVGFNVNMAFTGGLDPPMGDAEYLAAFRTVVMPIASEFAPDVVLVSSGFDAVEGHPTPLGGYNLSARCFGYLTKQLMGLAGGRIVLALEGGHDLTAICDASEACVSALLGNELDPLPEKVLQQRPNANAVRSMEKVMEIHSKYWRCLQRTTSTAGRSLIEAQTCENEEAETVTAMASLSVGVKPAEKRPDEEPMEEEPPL
# Chain of HDAC2 (Q92769 whole entry): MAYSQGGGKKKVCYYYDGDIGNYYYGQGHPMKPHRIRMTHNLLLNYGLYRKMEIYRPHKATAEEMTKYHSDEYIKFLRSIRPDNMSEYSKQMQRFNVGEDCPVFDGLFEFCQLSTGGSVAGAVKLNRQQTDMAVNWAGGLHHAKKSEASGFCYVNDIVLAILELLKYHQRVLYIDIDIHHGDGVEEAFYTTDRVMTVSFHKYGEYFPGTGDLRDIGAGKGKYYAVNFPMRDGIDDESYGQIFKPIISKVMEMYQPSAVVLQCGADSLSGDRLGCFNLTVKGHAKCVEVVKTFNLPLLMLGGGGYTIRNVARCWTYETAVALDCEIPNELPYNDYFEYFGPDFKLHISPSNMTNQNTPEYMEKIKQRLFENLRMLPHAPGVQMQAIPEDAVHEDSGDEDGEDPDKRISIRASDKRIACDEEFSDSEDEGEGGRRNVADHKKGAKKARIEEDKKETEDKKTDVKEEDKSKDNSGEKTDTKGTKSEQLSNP
# Chain of HDAC3 (O15379 whole entry): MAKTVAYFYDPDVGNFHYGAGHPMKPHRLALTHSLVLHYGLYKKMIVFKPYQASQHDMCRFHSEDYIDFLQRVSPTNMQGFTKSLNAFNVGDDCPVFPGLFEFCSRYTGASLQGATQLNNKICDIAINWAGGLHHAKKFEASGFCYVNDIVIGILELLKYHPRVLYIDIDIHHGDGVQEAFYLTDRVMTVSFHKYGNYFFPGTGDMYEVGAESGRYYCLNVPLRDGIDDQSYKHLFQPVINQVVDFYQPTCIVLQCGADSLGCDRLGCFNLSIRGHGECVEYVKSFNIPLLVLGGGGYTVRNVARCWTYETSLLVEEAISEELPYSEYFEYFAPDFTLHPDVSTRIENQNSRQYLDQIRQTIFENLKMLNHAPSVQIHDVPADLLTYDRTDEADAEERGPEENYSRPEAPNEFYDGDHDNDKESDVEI
# Chain of HDAC3 (Q9Y618 395-489 partner limits assumed): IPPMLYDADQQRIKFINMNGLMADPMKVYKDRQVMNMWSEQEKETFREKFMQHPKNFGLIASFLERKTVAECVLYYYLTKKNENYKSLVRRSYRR
# Chain of HDAC1 (Q13547 whole entry): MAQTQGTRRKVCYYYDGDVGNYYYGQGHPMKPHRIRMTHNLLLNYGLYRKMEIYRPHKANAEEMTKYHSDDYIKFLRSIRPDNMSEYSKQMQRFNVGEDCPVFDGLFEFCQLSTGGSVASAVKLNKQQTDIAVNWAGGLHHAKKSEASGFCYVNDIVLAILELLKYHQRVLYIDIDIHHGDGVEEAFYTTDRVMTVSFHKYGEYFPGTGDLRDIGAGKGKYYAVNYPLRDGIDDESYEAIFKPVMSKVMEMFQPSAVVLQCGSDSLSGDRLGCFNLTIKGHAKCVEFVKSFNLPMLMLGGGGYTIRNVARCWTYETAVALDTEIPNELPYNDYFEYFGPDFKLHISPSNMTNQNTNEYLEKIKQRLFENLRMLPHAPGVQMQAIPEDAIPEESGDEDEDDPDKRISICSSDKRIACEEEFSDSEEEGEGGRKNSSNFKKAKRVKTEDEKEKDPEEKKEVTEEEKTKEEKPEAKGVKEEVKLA
IC50 (HDAC1) [µM],IC50 (HDAC2) [µM],IC50 (HDAC3) [µM],IC50 (HDAC4) [µM],inhibition of class IIa HDAC (in words) (HDAC4),IC50 (HDAC6) [µM],inhibition of class IIb HDAC (in words) (HDAC6),IC50 (HDAC11) [µM],inhibition of class IV HDAC (in words) (HDAC11),inhibition of class IV HDAC11 (in words) (HDAC11; up to 100 μM concentration),Compound,impaired MDA-MB-231 cell growth (MDA-MB-231 cells [1]; 500 μM) [%],impaired MDA-MB-231 cell growth (MDA-MB-231 cells [1]; 1000 μM) [%],anti-proliferative activity (in words) (MDA-MB-231 cells [1]; concentrations from 300 to 1000 μM),anti-proliferative activity (in words) (MDA-MB-231 cells [1]; up to 100 μM concentration),expression level of HDAC6 (MDA-MB-231 cells [2]; 500 μM),expression level of HDAC6 (MDA-MB-231 cells [2]; 50 to 500 μM),acetylation of α-tubulin (MDA-MB-231 cells [2]; concentrations ranging from 300 to 500 μM),acetylation of Histone H3 (MDA-MB-231 cells [2]; up to 300 μM concentration),morphological changes in cells (MDA-MB-231 cells [3])
22.2 ± 2.69,27.3 ± 3.71,7.9 ± 2.57,> 100,failed to inhibit,> 100,failed to inhibit,> 100,failed to inhibit,,"O=C(CCCCCNC(=O)c1ccccc1O)Nc1ccccc1 [Compound 5, 2-Hydroxy-N-(6-oxo-6-(phenylamino)hexyl)benzamide]",64,81,mediocre dose- and time-dependent anti-proliferative activity,no anti-proliferative activity,significantly depleted the expression level of HDAC6,decreased the expression level of HDAC6 in a dose-dependent manner,promoted the acetylation of α-tubulin,dose-dependently increased the acetylation of Histone H3,more elongated and spindle-shaped
,,,,,,,,,no inhibition,"O=C(CCCCCCC(=O)Nc1ccccc1)NO [SAHA, Vorinostat, reference compound]",,,,,,,,,
